Measurements taken from ChEMBL document CHEMBL3808388 (J Med Chem, 2016).
Calls of active or inactive are those of the source. The rule behind the calls is not given here.

Key:
[1] = Inhibition of PKA (unknown origin) using CREBtide as substrate by ADP-Glo kinase assay; design: species or system Homo sapiens
Outline: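 ADP-Glo luminescence assay following the manufacturer's protocol. Inhibition curves were fitted from luminescence. IC50s are averages of three separate experiments, each run in duplicate.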

Rhodopsin kinase GRK1 = molecular target: T1, Rhodopsin kinase GRK1 (Homo sapiens, UniProt Q15835); experiment: Inhibition of GRK1 (unknown origin) using tubulin as substrate by SDS-PAGE method
T1 sequence (Q15835 whole entry): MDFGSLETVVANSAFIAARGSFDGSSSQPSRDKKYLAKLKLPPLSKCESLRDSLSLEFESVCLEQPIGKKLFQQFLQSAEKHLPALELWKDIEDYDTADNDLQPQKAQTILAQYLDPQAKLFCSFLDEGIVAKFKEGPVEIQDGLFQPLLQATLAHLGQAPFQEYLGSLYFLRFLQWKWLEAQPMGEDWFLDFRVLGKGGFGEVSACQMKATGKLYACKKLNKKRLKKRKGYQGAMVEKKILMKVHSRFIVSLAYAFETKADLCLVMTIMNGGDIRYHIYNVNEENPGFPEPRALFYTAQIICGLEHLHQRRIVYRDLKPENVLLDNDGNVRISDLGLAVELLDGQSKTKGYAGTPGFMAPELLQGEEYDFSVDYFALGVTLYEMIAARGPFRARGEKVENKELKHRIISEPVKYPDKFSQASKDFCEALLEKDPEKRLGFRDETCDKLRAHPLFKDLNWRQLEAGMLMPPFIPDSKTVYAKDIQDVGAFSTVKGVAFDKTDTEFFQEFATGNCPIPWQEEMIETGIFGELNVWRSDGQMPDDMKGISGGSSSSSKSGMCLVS

[2] = molecular target: G protein-coupled receptor kinase 5 (Homo sapiens, UniProt P34947); experiment: Inhibition of GRK5 (unknown origin) using tubulin as substrate by SDS-PAGE method
[3] = molecular target: T2, Rho-associated protein kinase 1 (Homo sapiens, UniProt Q13464); experiment: Inhibition of ROCK1 (unknown origin) at 10 uM by ADP-Glo kinase assay
Outline: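 ADP-Glo luminescence assay following the manufacturer's protocol. Percent inhibition was read at a single 10 μM inhibitor concentration.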
Target sequence in this assay (Q13464 2-1354 limits assumed): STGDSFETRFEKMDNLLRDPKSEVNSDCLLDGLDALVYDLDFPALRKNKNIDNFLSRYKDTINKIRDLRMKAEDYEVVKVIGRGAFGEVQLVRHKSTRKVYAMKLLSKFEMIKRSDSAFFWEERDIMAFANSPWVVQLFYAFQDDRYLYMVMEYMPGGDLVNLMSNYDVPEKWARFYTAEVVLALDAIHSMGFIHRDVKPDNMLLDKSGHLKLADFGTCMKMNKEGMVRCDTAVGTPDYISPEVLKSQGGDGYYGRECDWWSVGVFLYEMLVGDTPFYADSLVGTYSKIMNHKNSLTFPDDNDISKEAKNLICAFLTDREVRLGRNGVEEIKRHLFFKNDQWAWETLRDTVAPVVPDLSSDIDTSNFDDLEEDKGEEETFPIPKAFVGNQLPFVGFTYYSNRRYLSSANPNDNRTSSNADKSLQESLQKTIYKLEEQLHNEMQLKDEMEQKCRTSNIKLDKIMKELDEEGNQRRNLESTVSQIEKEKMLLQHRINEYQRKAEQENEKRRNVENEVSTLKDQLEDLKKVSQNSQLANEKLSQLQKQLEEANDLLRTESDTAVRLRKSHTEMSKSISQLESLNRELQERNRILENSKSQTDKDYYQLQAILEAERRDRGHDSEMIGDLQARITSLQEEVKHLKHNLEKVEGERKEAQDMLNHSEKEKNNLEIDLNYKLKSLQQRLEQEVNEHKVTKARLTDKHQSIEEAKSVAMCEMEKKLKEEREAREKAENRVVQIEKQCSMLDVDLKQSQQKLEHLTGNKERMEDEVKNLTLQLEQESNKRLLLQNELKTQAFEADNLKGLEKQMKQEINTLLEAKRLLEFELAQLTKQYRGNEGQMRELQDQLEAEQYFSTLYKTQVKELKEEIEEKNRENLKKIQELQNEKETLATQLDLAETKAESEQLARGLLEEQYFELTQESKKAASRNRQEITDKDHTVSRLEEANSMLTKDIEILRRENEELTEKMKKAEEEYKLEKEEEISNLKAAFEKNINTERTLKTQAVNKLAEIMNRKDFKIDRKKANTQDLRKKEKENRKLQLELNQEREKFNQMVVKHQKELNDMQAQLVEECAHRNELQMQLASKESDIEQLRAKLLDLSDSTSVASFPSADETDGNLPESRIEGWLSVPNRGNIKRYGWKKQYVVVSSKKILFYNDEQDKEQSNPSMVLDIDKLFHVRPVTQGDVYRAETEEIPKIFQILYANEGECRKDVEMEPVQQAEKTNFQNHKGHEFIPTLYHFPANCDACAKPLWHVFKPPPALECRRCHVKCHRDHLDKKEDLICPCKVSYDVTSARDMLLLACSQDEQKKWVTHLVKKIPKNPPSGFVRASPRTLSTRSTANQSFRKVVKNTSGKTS

[4] = molecular target: T2, Rho-associated protein kinase 1; experiment: Inhibition of ROCK1 (unknown origin) by ADP-Glo kinase assay
Target sequence in this assay (Q13464 whole entry): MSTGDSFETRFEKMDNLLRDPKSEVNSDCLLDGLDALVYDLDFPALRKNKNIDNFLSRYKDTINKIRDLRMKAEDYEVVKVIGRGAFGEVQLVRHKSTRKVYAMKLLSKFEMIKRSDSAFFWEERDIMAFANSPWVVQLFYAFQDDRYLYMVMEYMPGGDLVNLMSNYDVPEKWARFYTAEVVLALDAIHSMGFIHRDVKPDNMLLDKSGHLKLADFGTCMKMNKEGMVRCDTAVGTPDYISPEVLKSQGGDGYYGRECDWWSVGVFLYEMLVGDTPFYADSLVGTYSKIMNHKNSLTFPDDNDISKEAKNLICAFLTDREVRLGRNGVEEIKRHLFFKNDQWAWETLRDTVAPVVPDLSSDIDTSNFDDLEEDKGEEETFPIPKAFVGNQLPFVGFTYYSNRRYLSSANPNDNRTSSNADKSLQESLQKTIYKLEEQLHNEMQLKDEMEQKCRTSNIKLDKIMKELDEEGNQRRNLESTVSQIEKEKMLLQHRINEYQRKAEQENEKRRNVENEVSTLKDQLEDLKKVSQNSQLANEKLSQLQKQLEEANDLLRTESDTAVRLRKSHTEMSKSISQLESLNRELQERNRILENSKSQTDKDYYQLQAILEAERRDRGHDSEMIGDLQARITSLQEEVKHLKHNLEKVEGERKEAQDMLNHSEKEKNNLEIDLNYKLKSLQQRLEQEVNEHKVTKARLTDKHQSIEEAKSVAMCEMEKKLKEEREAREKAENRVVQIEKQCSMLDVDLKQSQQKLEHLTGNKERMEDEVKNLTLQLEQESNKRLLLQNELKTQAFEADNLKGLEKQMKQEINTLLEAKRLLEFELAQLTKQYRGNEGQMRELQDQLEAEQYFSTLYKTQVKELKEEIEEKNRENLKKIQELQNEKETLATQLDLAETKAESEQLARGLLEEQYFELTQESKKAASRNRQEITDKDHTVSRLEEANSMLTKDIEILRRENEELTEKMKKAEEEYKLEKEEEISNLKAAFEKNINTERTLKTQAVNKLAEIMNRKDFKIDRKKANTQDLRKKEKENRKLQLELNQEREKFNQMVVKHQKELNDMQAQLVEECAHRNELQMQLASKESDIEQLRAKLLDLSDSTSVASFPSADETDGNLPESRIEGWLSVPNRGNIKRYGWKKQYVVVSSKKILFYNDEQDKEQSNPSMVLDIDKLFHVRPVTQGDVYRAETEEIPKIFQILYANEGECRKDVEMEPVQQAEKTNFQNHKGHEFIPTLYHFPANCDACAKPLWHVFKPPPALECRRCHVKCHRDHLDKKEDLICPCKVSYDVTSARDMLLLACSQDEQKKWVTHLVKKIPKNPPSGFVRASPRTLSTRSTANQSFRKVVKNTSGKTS

[5] = molecular target: T3, Beta-adrenergic receptor kinase 1 (Mus musculus) (UniProt Q99MK8); experiment: Inhibition of GRK2 in C57BL/6 mouse cardiomyocytes assessed as increase in contractility at 1 uM preincubated for 10 mins followed by beta adrenergic receptor agonist isoproterenol addition for 2 mins; type: cell-based
T3 sequence (whole entry): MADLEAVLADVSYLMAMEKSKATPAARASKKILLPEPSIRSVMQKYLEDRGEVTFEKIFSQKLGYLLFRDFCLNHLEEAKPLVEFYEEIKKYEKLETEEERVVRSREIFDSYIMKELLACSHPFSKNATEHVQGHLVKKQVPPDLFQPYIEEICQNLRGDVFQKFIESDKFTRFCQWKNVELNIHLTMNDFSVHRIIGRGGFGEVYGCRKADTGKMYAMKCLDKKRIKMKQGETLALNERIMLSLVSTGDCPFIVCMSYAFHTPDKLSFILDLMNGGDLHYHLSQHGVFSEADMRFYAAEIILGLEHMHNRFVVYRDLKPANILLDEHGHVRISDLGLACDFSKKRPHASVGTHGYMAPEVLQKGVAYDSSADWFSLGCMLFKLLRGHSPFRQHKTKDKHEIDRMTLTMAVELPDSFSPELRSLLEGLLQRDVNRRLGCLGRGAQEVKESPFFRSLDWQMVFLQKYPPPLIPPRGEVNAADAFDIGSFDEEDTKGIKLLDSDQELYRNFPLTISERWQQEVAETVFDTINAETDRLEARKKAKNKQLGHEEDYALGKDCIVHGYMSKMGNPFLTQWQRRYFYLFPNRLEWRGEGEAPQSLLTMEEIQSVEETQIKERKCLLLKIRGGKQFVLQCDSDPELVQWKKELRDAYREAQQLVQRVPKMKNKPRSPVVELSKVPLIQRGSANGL

[6] = molecular target: T3, Beta-adrenergic receptor kinase 1 (Mus musculus); experiment: Inhibition of GRK2 in C57BL/6 mouse cardiomyocytes assessed as increase in contractility at 0.5 uM preincubated for 10 mins followed by beta adrenergic receptor agonist isoproterenol addition for 2 mins; type: cell-based

Sequence of G protein-coupled receptor kinase 5 (P34947 whole entry): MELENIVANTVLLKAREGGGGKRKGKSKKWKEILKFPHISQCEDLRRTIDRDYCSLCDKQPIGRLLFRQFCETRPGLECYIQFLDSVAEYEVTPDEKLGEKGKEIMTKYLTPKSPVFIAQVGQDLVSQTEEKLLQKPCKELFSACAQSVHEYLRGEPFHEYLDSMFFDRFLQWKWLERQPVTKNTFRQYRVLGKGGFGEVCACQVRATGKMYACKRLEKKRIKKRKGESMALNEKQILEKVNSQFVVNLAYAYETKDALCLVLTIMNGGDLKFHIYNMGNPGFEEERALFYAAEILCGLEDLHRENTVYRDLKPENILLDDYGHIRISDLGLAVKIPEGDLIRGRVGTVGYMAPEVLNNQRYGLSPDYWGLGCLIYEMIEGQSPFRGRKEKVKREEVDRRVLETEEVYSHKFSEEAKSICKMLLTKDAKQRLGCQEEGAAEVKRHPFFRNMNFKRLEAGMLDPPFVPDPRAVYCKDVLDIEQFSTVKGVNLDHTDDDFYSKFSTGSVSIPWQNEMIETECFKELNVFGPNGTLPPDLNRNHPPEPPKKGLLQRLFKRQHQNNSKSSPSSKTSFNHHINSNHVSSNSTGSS

| SMILES | IC50 [1] | IC50 (Rhodopsin kinase GRK1) | IC50 [2] | inhibition [3] | IC50 [4] | Activity [5] | Activity [6] |
| --- | --- | --- | --- | --- | --- | --- | --- |
| CC1=C(C(=O)Nc2ccc3[nH]ncc3c2)C(c2ccc(F)c(C(=O)NCc3ccccc3)c2)NC(=O)N1 (stereo unspecified) | > 100 µM | 71 µM | 4.7 µM | – | – | – | – |
| Fc1ccc([C@@H]2CCNC[C@H]2COc2ccc3c(c2)OCO3)cc1 [PAROXETINE] | > 100 µM | – | – | 10% | – | – | – |
| CC1=C(C(=O)Nc2ccc3[nH]ncc3c2)C(c2ccc(F)c(C(=O)NCc3c(C(F)(F)F)cccc3C(F)(F)F)c2)NC(=O)N1 (stereo unspecified) | > 100 µM | > 100 µM | > 100 µM | 22% | – | – | – |
| COc1ccccc1CNC(=O)c1cc(C2NC(=O)NC(C)=C2C(=O)Nc2ccc3[nH]ncc3c2)ccc1F (stereo unspecified) | > 100 µM | 16 µM | 2.3 µM | – | – | – | – |
| CC1=C(C(=O)Nc2ccc3[nH]ncc3c2)C(c2ccc(F)cc2)NC(=O)N1 (stereo unspecified) [GSK-180736A] | – | > 100 µM | – | – | 0.1 µM | Active | – |
| CC1=C(C(=O)N(C)c2ccc3[nH]ncc3c2)C(c2ccc(F)c(C(=O)NCc3c(C)cccc3C)c2)NC(=O)N1 (stereo unspecified) | > 100 µM | > 100 µM | – | – | 2.1 µM | – | – |
| CC1=C(C(=O)Nc2ccc3[nH]ncc3c2)C(c2ccc(F)c(C(=O)NCc3c(C)cccc3C)c2)NC(=O)N1 (stereo unspecified) | > 100 µM | > 100 µM | – | – | – | Active | – |
| CC1=C(C(=O)Nc2ccc3[nH]ncc3c2)C(c2ccc(F)c(C(=O)NCCc3ccccn3)c2)NC(=O)N1 (stereo unspecified) | > 100 µM | > 100 µM | 6.2 µM | – | – | – | – |
| CC1=C(C(=O)Nc2ccc3[nH]ncc3c2)C(c2ccc(F)c(C(=O)NCc3nccc4ccccc34)c2)NC(=O)N1 (stereo unspecified) | – | – | 1.8 µM | – | 0.012 µM | – | – |
| CC1=C(C(=O)Nc2ccc3[nH]ncc3c2)C(c2ccc(F)c(C(=O)O)c2)NC(=O)N1 (stereo unspecified) | 78.1 µM | > 100 µM | – | – | 0.19 µM | – | – |
| CC1=C(C(=O)Nc2ccc3[nH]ncc3c2)C(c2ccc(F)c(C(=O)NCc3cccc(F)c3)c2)NC(=O)N1 (stereo unspecified) | > 100 µM | 11.9 µM | – | – | – | – | – |
| CC1=C(C(=O)Nc2ccc3[nH]ncc3c2)C(c2ccc(F)c(C(=O)NCc3ccccn3)c2)NC(=O)N1 (stereo unspecified) | > 100 µM | 3.9 µM | – | – | – | – | Active |
| CNC(=O)c1cc(C2NC(=O)NC(C)=C2C(=O)Nc2ccc3[nH]ncc3c2)ccc1F (stereo unspecified) | > 100 µM | > 100 µM | > 100 µM | – | 0.56 µM | – | – |
| CC1=C(C(=O)Nc2ccc3c(c2)OCO3)C(c2ccc(F)c(C(=O)NCc3ccccn3)c2)NC(=O)N1 (stereo unspecified) | > 100 µM | > 100 µM | > 100 µM | – | – | – | – |
| CC1=C(C(=O)Nc2ccc3[nH]ncc3c2)C(c2ccc(F)c(C(=O)NCCc3ccncc3)c2)NC(=O)N1 (stereo unspecified) | > 100 µM | > 100 µM | – | – | 0.084 µM | – | – |
| CC1=C(C(=O)Nc2ccc3[nH]ncc3c2)C(c2ccc(F)c(C(=O)NCc3c(F)cccc3F)c2)NC(=O)N1 (stereo unspecified) | > 100 µM | > 100 µM | 5 µM | – | 0.11 µM | – | Active |
| CC1=C(C(=O)Nc2ccc3[nH]ncc3c2)C(c2ccc(F)c(C(=O)NCc3c(Cl)cccc3Cl)c2)NC(=O)N1 (stereo unspecified) | > 100 µM | > 100 µM | > 100 µM | – | – | – | – |
| COc1cccc(OC)c1CNC(=O)Cc1cc(C2NC(=O)NC(C)=C2C(=O)Nc2ccc3[nH]ncc3c2)ccc1F (stereo unspecified) | > 100 µM | > 100 µM | > 100 µM | – | – | – | – |
| CCCn1c(CNc2cccc(C(=O)NCc3c(F)cccc3F)c2)nnc1-c1ccncn1 | – | 9 µM | 2.2 µM | 10% | – | – | – |
| CC1=C(C(=O)Nc2ccc3[nH]ncc3c2)C(c2ccc(F)c(CC(=O)NCc3c(C(F)(F)F)cccc3C(F)(F)F)c2)NC(=O)N1 (stereo unspecified) | > 100 µM | > 100 µM | > 100 µM | – | – | – | – |
| CC1=C(C(=O)Nc2ccc3[nH]ncc3c2)C(c2ccc(F)c(C(=O)NCc3ncccc3C)c2)NC(=O)N1 (stereo unspecified) | > 100 µM | > 100 µM | – | – | – | – | – |
| CC1=C(C(=O)Nc2ccc3[nH]ncc3c2)C(c2ccc(F)c(C(=O)NCCc3c(C)cccc3C)c2)NC(=O)N1 (stereo unspecified) | > 100 µM | > 100 µM | – | – | – | – | – |
| CC1=C(C(=O)Nc2ccc3[nH]ncc3c2)C(c2ccc(F)c(CC(=O)NCc3c(C)cccc3C)c2)NC(=O)N1 (stereo unspecified) | > 100 µM | > 100 µM | – | – | – | – | – |
| COc1cccc(CNC(=O)c2cc(C3NC(=O)NC(C)=C3C(=O)Nc3ccc4[nH]ncc4c3)ccc2F)c1 (stereo unspecified) | > 100 µM | > 100 µM | 3.8 µM | – | – | – | – |
| COc1ccc(CNC(=O)c2cc(C3NC(=O)NC(C)=C3C(=O)Nc3ccc4[nH]ncc4c3)ccc2F)cc1 (stereo unspecified) | > 100 µM | > 100 µM | 8.1 µM | – | – | – | – |
| COc1cccc(OC)c1CNC(=O)c1cc(C2NC(=O)NC(C)=C2C(=O)Nc2ccc3[nH]ncc3c2)ccc1F (stereo unspecified) | > 100 µM | > 100 µM | > 100 µM | 0% | – | – | Active |
| CC1=C(C(=O)Nc2ccc3[nH]ncc3c2)C(c2ccc(F)c(C(=O)NCc3cc(C(F)(F)F)cc(C(F)(F)F)c3)c2)NC(=O)N1 (stereo unspecified) | > 100 µM | > 100 µM | > 100 µM | – | – | – | – |
